# Screens as filed in PubChem.
# APOBEC3A inh: human APOBEC3A DNA deaminase inhibition. hit rate 0.41% among 330,000. AID 493011. recombinant A3A, FAM/TAMRA ssDNA deamination fluorescence. P31941. inhibition, % at 20 µM;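 active = at least 40% inhibition at 20 µM here, with at most 30% in a related deaminase screen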
# Target sequence (P31941 whole entry, looked up): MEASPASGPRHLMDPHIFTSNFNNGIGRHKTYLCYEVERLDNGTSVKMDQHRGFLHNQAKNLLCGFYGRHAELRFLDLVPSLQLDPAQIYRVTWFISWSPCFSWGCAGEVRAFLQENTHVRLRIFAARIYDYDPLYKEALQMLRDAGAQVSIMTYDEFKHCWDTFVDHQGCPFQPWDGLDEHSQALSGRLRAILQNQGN
# APOBEC3G inh: inhibitors of human APOBEC3G DNA deaminase; hit rate 0.28% among 330,000; inhibition, % at 20 µM; recombinant A3G, ssDNA deamination FAM/TAMRA fluorescence; AID 493012;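 active = inhibition of at least 40% at 20 µM, with no more than 30% in the related APOBEC3A deaminase screen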
# CXCR6 block: blocks human CXCR6 beta-arrestin recruitment. O00574. CHO-K1 PathHunter CXCR6 beta-arrestin, luminescence. inhibition, % at 20 µM. hit rate 0.36% among 360,000. AID 602244; in the data active = inhibition above about 34%, passing the limit was not always enough;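 note: antagonist mode with CXCL16 agonist at 10 nM final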
# Target sequence (O00574 whole entry, looked up): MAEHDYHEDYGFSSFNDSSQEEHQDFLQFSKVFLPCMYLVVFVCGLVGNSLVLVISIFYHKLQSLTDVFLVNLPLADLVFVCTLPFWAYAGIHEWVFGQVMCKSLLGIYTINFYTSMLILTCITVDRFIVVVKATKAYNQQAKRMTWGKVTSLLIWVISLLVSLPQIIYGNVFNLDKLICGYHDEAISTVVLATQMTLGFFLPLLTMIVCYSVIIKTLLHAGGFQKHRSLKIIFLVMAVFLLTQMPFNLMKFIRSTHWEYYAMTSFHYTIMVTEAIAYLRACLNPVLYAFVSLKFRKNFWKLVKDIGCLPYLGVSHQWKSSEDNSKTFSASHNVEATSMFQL
# APJ agonist: agonists of human APJ apelin receptor; CHO-K1 APJ PathHunter beta-arrestin, luminescence; 0% DMSO wells, 100% apelin; activation, % at 20 µM; hit rate 0.11% among 330,000;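 active = activation more than six SD over the plate average, tested at 20 µM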
#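 assay system = CHO-K1 APJ beta-arrestin complementation cell line | input = cell density 1000 per well | dosing = compound 20 µM once, DMSO 1% | timing = compound 90 min 25 °C, reagent 1 h | measured by = luminescence from split beta-galactosidase complementation, Galacton Star/Emerald II substrate | read-out basis = APJ agonist activity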
# CCR6 antagonist: antagonists of human CCR6 receptor. P51684. CHO-K1 CCR6 PathHunter beta-arrestin, luminescence, CCL20-stimulated. inhibition, % at 20 µM. hit rate 0.49% among 340,000;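 active = compounds whose inhibition of the agonist-driven luminescence signal at 20 µM reaches about 50%, limit read from the data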;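 note: cells stimulated with CCL20 at 14 nM final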
# APJ antagonist: antagonists of human APJ apelin receptor | P35414 | CHO-K1 APJ beta-arrestin complementation, luminescence | inhibition, % at 20 µM | hit rate 0.32% among 330,000 | AID 2521;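 active = inhibition above about 40% at 20 µM, limit read from the data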;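 note: cells challenged with 10 nM apelin-13 agonist together with compound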
# A3A conf: confirmation of human APOBEC3A DNA deaminase inhibitors; shares compounds with APOBEC3A inh; recombinant A3A, ssDNA deaminase UDG fluorescence assay; inhibition, % at 20 µM; hit rate 63% among 1,400; AID 493151;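 active = inhibition reaching a set limit, 80% of the first screen's cutoff, at 20 µM in any replicate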
# UDG ctr A3A: UDG inhibition in APOBEC3A counter-screen. shares compounds with APOBEC3A inh. UDG counterscreen, FAM/TAMRA uracil oligo fluorescence. inhibition, % at 20 µM. 1,000 tested, under 10 active. AID 504714; call rule not given here
# Hits are given with their value; - = inactive; . = no result given. The list is not random: actives were taken first. Their share in the collection is about 1.4%.
SMILES,APOBEC3A inh,APOBEC3G inh,CXCR6 block,APJ agonist,CCR6 antagonist,APJ antagonist,A3A conf,UDG ctr A3A
O=C(Nc1cccc2ncccc12)c1ccc(Cl)cc1,65.5,-,-,-,-,-,41.7,.
CCCCN1CC[C@H]2C=CC[C@@H](C(=O)NCCc3ccccc3)[C@H]2C1=O,-,-,-,-,-,-,.,.
O=C(CN1C(=O)C2C3C=CC(C3)C2C1=O)OCC(=O)c1ccc([N+](=O)[O-])cc1 (stereo unspecified),-,-,-,-,-,-,.,.
COc1ccc(-n2ncc3c(=O)n(CC(C)=O)cnc32)cc1,43,-,-,-,-,-,-,-
COCCCNC(=S)NCCc1ccc(F)cc1,-,-,-,-,-,-,.,.
CC(C)Oc1ccc(C(=O)NC(=S)Nc2ccc(Cl)c(C(=O)O)c2)cc1,-,-,-,-,-,-,.,.
O=C1CN(C(=O)CSc2nncs2)c2ccccc2N1,44.2,-,-,-,-,-,-,-
COC(=O)c1sccc1NC(=O)CC1NCCNC1=O (stereo unspecified),-,-,-,-,-,-,.,.
CN(C)S(=O)(=O)c1ccc(C(=O)Nc2nnc(SCc3ccccc3)s2)cc1,-,-,-,-,-,-,.,.
Cn1c(N)c(C(=O)COC(=O)COc2ccc(C#N)cc2)c(=O)n(C)c1=O,91.5,-,-,-,-,-,-,-
NC(=O)c1ccc(NC(=O)C2CC(=O)N(c3ccc4c(c3)OCCO4)C2)cc1 (stereo unspecified),-,-,-,-,-,-,.,.
N#Cc1c(NC(=O)c2ccccc2Cl)n(Cc2ccccc2)c2nc3ccccc3nc12,.,.,-,.,-,.,.,.
C/C=C(\C)C(=O)NCCN1C2=NC[C@@H](Cc3ccccc3)N2C[C@@H]1Cc1ccc(OC)cc1,-,-,-,-,-,-,.,.
COc1cc(OC)cc(C(=O)OCC(=O)Nc2cccc(S(=O)(=O)NC3=NCCCCC3)c2)c1,88,-,-,-,-,-,-,-
NCCCC[C@H]1CNC(=O)C(=O)N1CCc1cccc(F)c1,-,-,-,-,-,-,.,.
CCCCc1c(CCC)c(=N)c2ccccc2n1C,41.9,-,-,-,-,-,82.7,-
CCCCn1c(SCC(=O)N2CCCC2)nnc1-c1ccccc1,-,-,-,-,-,-,.,.
CC1CCN(S(=O)(=O)c2ccc(NC(=O)CN3C(=O)NC(C)(c4ccccc4)C3=O)cc2)CC1 (stereo unspecified),49.0,-,-,-,-,-,-,.
O=C(CSc1nnnn1-c1cccc2ccccc12)Nc1ccc(N2CCOCC2)c(Cl)c1,-,-,-,-,-,-,.,.
COC(=O)c1cc(=O)n(CCc2ccc(OC)c(OC)c2)c(=Nc2ccc(F)c(Cl)c2)s1,-,-,-,-,-,-,.,.
CCOc1cc(/C=C2\C(=O)N(CCc3ccc(OC)c(OC)c3)C(C)=C2C(=O)OC)ccc1O,-,-,-,-,-,-,.,.
c1ccc(-c2nnc3sc(-c4ccncc4)nn23)cc1,-,-,-,-,-,-,.,.
CCNC(=O)C1(C)CCCN1C(=O)c1c(F)cccc1F (stereo unspecified),.,.,-,.,.,.,.,.
CC(=O)OCCCn1c(C)[n+](C)c2cc(Cl)c(Cl)cc21,87,-,-,-,-,-,73,-
Cc1ccc(N2CC(C(=O)Nc3cccc(C(=O)NC4CC4)c3)CC2=O)cc1 (stereo unspecified),41,-,-,-,-,-,-,.
SMILES,APOBEC3A inh,APOBEC3G inh,CXCR6 block,APJ agonist,CCR6 antagonist,APJ antagonist,A3A conf,UDG ctr A3A
O=C(Nc1ccccc1F)c1ccc(CSc2ncccn2)cc1,70,-,-,-,-,-,55,-
CCn1c(C)[n+](CCOC(C)=O)c2cc(Cl)c(Cl)cc21,63,-,-,-,-,-,78,-
O=C(c1ccc(=O)oc1)N1CCCc2ccccc21,71,-,-,-,-,-,60,.
O=C1CC(c2ccco2)CC(O)=C1C=Nc1cc(Cl)ccc1O (stereo unspecified),55.4,-,-,-,-,-,54.3,.
N#Cc1cccc(NC(=O)Cn2c3[n+](c4ccc(C(F)(F)F)cc42)CCCCC3)c1,41.7,-,-,-,-,-,59.8,-
CCOc1cc2[nH]c(=S)n(CCCN(CC)CC)c(=O)c2cc1OCC,-,-,-,-,-,-,.,.
CCOc1ccc(NC(=S)N2CCC(NC(=O)C3CCCCC3)CC2)cc1,-,-,-,-,-,-,.,.
Cc1c(CC(=O)NCCCC(=O)O)c(=O)oc2cc3c(cc12)CCC(C)(C)O3,-,-,-,-,-,-,.,.
CCOC(=O)c1cnc(-c2ccccc2)nc1N1CCOCC1,-,-,-,-,-,-,.,.
COC(=O)C[C@@H]1C[C@@H]2c3cc(NS(=O)(=O)c4ccc(F)cc4)ccc3O[C@@H]2[C@H](CO)O1,.,.,-,.,.,.,.,.
O=C(CC12CCC(CC1)C2)NCc1ccc2c(c1)OCO2,44.4,-,-,-,-,-,-,-
O=C(CSc1nnnn1-c1ccccc1)Nc1ccc(N2CCOCC2)c(Cl)c1,64,-,-,-,-,-,55,-
C[N+]1(CC2COC3(CCCCC3)O2)CCCCC1 (stereo unspecified),68,-,-,-,-,-,74,-
CC(=O)c1c(C)cc(C)c(CSc2ccccn2)c1C,59,-,-,-,-,-,58,-
CCCn1nc(C(=O)Nc2cccc(S(=O)(=O)N3CCOCC3)c2)c2ccccc2c1=O,.,.,-,.,.,.,.,.
CCN(CC)CCNC(=O)c1ccc(NC(=O)C2CC(=O)N(c3ccc4c(c3)OCCO4)C2)cc1 (stereo unspecified),48,-,-,-,-,-,52,-
COC(=O)C(C)N1C(=O)S/C(=C\c2ccc(-c3ccc(C(=O)O)cc3C)o2)C1=O (stereo unspecified),51,-,-,-,-,-,62,-
Cc1ccc(NC(=O)CN(c2ccccc2F)S(C)(=O)=O)cc1,51.7,-,-,-,-,-,-,.
C[n+]1cccc(/C=N/NC(=O)CC23CC4CC(CC(C4)C2)C3)c1,44.7,-,-,-,-,-,67.2,-
Cn1c(=O)c2cc3ccccc3nc2n(C)c1=O,-,-,-,-,-,-,.,.
CC1(c2ccc(Cl)cc2)NC(=O)N(CC(=O)Nc2ccc(N3CCCCC3)cc2)C1=O (stereo unspecified),44.6,-,-,-,-,-,-,-
Cc1cc(NC(=O)CCN2C(=O)C3C4CCC(C4)C3C2=O)c(C)cc1Br (stereo unspecified),-,-,-,-,-,-,.,.
CCC1(c2ccccc2)NC(=O)N(CC(=O)Nc2ccc(S(=O)(=O)N3CC(C)CC(C)C3)cc2)C1=O (stereo unspecified),-,-,-,-,-,-,.,.
CC(C)c1ccc(C2(C)NC(=O)N(CC(=O)N3CCN(C(=O)c4cccs4)CC3)C2=O)cc1 (stereo unspecified),48.1,-,-,-,-,-,-,-
C=CCNC(=O)/C(C#N)=C\c1cc(Cl)c(O)c(OCC)c1,.,.,-,.,-,.,.,.
CN(C(=O)/C=C/c1ccco1)c1ccccc1C(=O)O,44,-,-,-,-,-,22,-
